# Screens deposited in PubChem BioAssay by several laboratories.
# Compounds with a hit are over-represented: about 1.8% of the library has one in this group of screens.
# LYP inh 2 = inhibitors of human LYP (PTPN22) phosphatase; inhibition, % at 2 µM; recombinant LYP catalytic domain, DiFMUP fluorescence; AID 640; 96,000 tested, 0.21% active;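 active = inhibition at 2 µM at or above a set limit, the screen mean plus 3 SD, cut at about 24% in these data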
# Plk1 PBD FP = blocks phosphopeptide binding to human Plk1 polo box domain; 97,000 tested, 0.13% active; P53350; inhibition, %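 (tested at about 20 µM)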; Plk1 PBD phosphopeptide binding, fluorescence polarization; in the data active = inhibition above about 34%, passing the limit was not always enough
# PTPN22 act = increases human PTPN22 phosphatase activity. recombinant LYP, DiFMUP fluorescence; 0 = plate median, 100 = signal doubled. activation, % at 2 µM. 96,000 tested, 0.11% active. Q9Y2R2;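 active = activation at 2 µM above a set limit, the mean plus 5 SD, cut at about 37% in these data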
# PLK1 kinase inh = blocks human PLK1 kinase activity; P53350; recombinant PLK1 kinase, TR-FRET peptide phosphorylation; inhibition, % at 10 µM; 97,000 tested, 0.53% active; AID 619;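 active = inhibition of 50% or more in the single-concentration screen; inactive = inhibition below 50%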
# EphB4 ephrin blk = EphB4-ephrin-B2 interaction antagonism. AID 720. EphB4 LBD / TNYL-RAW-Alexa532 peptide, fluorescence polarization. 97,000 tested, 0.15% active. P54760. inhibition, % at 7 µM;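 active = inhibition above the screen-wide mean inhibition plus 3 SD, cut at about 15% in these data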
# Rev-RRE block = HIV Rev-RRE protein-RNA interaction inhibition; inhibition, % at 8 µM; 97,000 tested, 0.79% active; Rev peptide-RRE RNA binding, FRET;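 active = inhibition above the screen-wide mean plus 3 SD, cut at about 35% in these data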
#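 Assay system: Rev peptide and RRE RNA, both fluorescently labelled; times: 5 min preincubation and 15 min binding, 25 °C; detection: FRET, ex 480 nm, em 540 and 671 nm; read-out basis: % inhibition from 671/540 nm acceptor-to-donor ratio, scaled between controls; benchmarks: DMSO low control, neomycin B high control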
# PLK1 confirm = confirmation of human PLK1 kinase inhibitors; shares compounds with PLK1 kinase inh; recombinant PLK1 kinase, TR-FRET peptide phosphorylation; inhibition, % at 10 µM; 210 tested, 20% active; AID 744;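 active = inhibition at or above 50% in each of two repeat confirmation tests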
# Plk1 interf = Plk1 assay compound interference counter-screen hit; shares compounds with PLK1 kinase inh; Plk1 TR-FRET assay interference, compound added post-reaction; inhibition (interference), % at 10 µM; 210 tested, under 10 active;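 active = both duplicate runs show 50% or greater inhibition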
# PBD redox DR = counter-screen for Plk1 PBD inhibitors: redox cycling H2O2 generation; shares compounds with Plk1 PBD FP; DTT; EC50, µM; 120 tested, under 10 active
# LYP act confirm = confirmation of human LYP phosphatase activators; shares compounds with PTPN22 act; Recombinant LYP, DIFMUP fluorescence, activation; zero set by plate's median compound well; activation, % at 2 µM; 100 tested, under 10 active; AID 1031
# A number is an active result; i = inactive; nt = not tested or not shown; [ ] = remark or other dose. Unless noted, no rule for the calls is given here.
SMILES,LYP inh 2,Plk1 PBD FP,PTPN22 act,PLK1 kinase inh,EphB4 ephrin blk,Rev-RRE block,PBD redox DR,others
Cc1nc2c(=O)n(C)c(=O)nc-2n(C)n1,32,116,i,i,i,i,1.6,
CC1(C)C(C(=O)NN2C(=O)c3ccccc3C2=O)C1(C)C,i,i,i,i,i,i,nt,
Cc1cccc(C)c1NC1=NCCCCS1,i,i,i,i,i,i,nt,
CC(=NCCC1=CCCCC1)c1c(O)[nH]c(=O)[nH]c1=O,i,i,i,i,i,i,nt,
Cn1c(O)c(C(=N)COc2cccc(Cl)c2)c(=O)n(C)c1=O,i,i,i,i,i,i,nt,
CCCNC(=O)c1c(N)n(Cc2ccco2)c2nc3ccccc3nc12,i,i,i,i,i,i,nt,
CCOC(=O)c1ccc(NC(=O)c2c(O)[nH]c(=O)[nH]c2=O)cc1,i,59,i,i,i,140[fluorescence artefact?],i,
Cc1cc(C)nc(-n2c(C)nc3cc(Cl)ccc3c2=O)c1,i,i,i,i,i,i,nt,
CC(C)CCC1(CN2CCCC2=O)C(=O)NC(=O)NC1=O,i,i,39,i,i,i,nt,LYP act confirm=i
COc1ccc(Cn2c(N)c(C(=O)NCc3ccco3)c3nc4ccccc4nc32)cc1OC,i,i,i,72,i,i,nt,PLK1 confirm=71;Plk1 interf=i
O=C1C(=O)c2ccccc2-c2ccccc21,i,95,i,i,i,i,i,
